Test results from ChEMBL document CHEMBL1154674, “Synthesis and evaluation of three 18F-labeled aminophenylbenzothiazoles as amyloid imaging agents” (J Med Chem, 2009).

How the values were obtained:
Type in all cases: ADME, organism-based
[1] = Biodistribution in NMRI mouse cerebrum at 3.7 MBq/mL, iv after 2 mins by gamma counting; conditions: in vivo
How it was run: (§1)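 Male NMRI mice (30-40 g) under isoflurane (1.5-2.5% in oxygen) got 0.1 mL of HPLC-purified tracer diluted with 0.9% NaCl to 3.7 MBq/mL (ethanol ≤10%) via tail vein. Mice were decapitated at 2 or 60 min p.i., and organs, blood and urine were weighed and γ-counted. Values are background-corrected %ID or %ID/g, with blood mass taken as 7% of body mass.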

Lung [2] = test: Biodistribution in NMRI mouse lung at 3.7 MBq/mL, iv after 60 mins by gamma counting; conditions: in vivo, 1 h; how it was run: as §1
Kidney [3] = test: Drug level in NMRI mouse kidney assessed as standard uptake value at 3.7 MBq/mL, iv after 60 mins by gamma counting; conditions: in vivo, 1 h
How it was run: (§2)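 Male NMRI mice (30-40 g) were anaesthetised with isoflurane. Each received 0.1 mL of HPLC-purified tracer, diluted in 0.9% NaCl to 3.7 MBq/mL (ethanol ≤10%), via a tail vein. Mice were decapitated at 2 or 60 min. Organs were dissected, weighed and γ-counted with background correction. SUV = (organ cpm/organ weight)/(total recovered counts/body weight). Blood mass was taken as 7% of body mass.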

[4] = Biodistribution in NMRI mouse spleen/pancreas assessed per gram of tissue at 3.7 MBq/mL, iv after 60 mins by gamma counting; conditions: in vivo, 1 h; how it was run: as §1
Heart [5] = test: Drug level in NMRI mouse heart assessed as standard uptake value at 3.7 MBq/mL, iv after 2 mins by gamma counting; conditions: in vivo; how it was run: as §2
Intestine [6] = test: Biodistribution in NMRI mouse intestine at 3.7 MBq/mL, iv after 2 mins by gamma counting; conditions: in vivo; how it was run: as §1
Stomach [7] = test: Biodistribution in NMRI mouse stomach at 3.7 MBq/mL, iv after 60 mins by gamma counting; conditions: in vivo, 1 h; how it was run: as §1
[8] = Drug level in NMRI mouse cerebrum assessed as standard uptake value at 3.7 MBq/mL, iv after 2 mins by gamma counting; conditions: in vivo; how it was run: as §2
Liver [9] = test: Drug level in NMRI mouse liver assessed as standard uptake value at 3.7 MBq/mL, iv after 2 mins by gamma counting; conditions: in vivo; how it was run: as §2
Kidney [10] = test: Biodistribution in NMRI mouse kidney assessed per gram of tissue at 3.7 MBq/mL, iv after 2 mins by gamma counting; conditions: in vivo; how it was run: as §1
Cerebellum [11] = test: Drug level in NMRI mouse cerebellum assessed as standard uptake value at 3.7 MBq/mL, iv after 2 mins by gamma counting; conditions: in vivo; how it was run: as §2
[12] = Biodistribution in NMRI mouse cerebrum at 3.7 MBq/mL, iv after 60 mins by gamma counting; conditions: in vivo, 1 h; how it was run: as §1
Blood [13] = test: Biodistribution in NMRI mouse blood at 3.7 MBq/mL, iv after 2 mins by gamma counting; conditions: in vivo; how it was run: as §1
Blood [14] = test: Drug level in NMRI mouse blood assessed as standard uptake value at 3.7 MBq/mL, iv after 60 mins by gamma counting; conditions: in vivo, 1 h; how it was run: as §2
Lung [15] = test: Biodistribution in NMRI mouse lung at 3.7 MBq/mL, iv after 2 mins by gamma counting; conditions: in vivo; how it was run: as §1
[16] = Biodistribution in NMRI mouse cerebrum assessed per gram of tissue at 3.7 MBq/mL, iv after 2 mins by gamma counting; conditions: in vivo; how it was run: as §1
Blood [17] = test: Biodistribution in NMRI mouse blood at 3.7 MBq/mL, iv after 60 mins by gamma counting; conditions: in vivo, 1 h; how it was run: as §1
Lung [18] = test: Drug level in NMRI mouse lung assessed as standard uptake value at 3.7 MBq/mL, iv after 60 mins by gamma counting; conditions: in vivo, 1 h; how it was run: as §2
Kidney [19] = test: Biodistribution in NMRI mouse kidney at 3.7 MBq/mL, iv after 60 mins by gamma counting; conditions: in vivo, 1 h; how it was run: as §1
[20] = Drug level in NMRI mouse spleen/pancreas assessed as standard uptake value at 3.7 MBq/mL, iv after 60 mins by gamma counting; conditions: in vivo, 1 h; how it was run: as §2
Stomach [21] = test: Biodistribution in NMRI mouse stomach at 3.7 MBq/mL, iv after 2 mins by gamma counting; conditions: in vivo; how it was run: as §1
Intestine [22] = test: Biodistribution in NMRI mouse intestine at 3.7 MBq/mL, iv after 60 mins by gamma counting; conditions: in vivo, 1 h; how it was run: as §1
Lung [23] = test: Drug level in NMRI mouse lung assessed as standard uptake value at 3.7 MBq/mL, iv after 2 mins by gamma counting; conditions: in vivo; how it was run: as §2
Heart [24] = test: Biodistribution in NMRI mouse heart assessed per gram of tissue at 3.7 MBq/mL, iv after 2 mins by gamma counting; conditions: in vivo; how it was run: as §1
[25] = Biodistribution in NMRI mouse urine at 3.7 MBq/mL, iv after 2 mins by gamma counting; conditions: in vivo; how it was run: as §1
[26] = Biodistribution in NMRI mouse cerebrum assessed per gram of tissue at 3.7 MBq/mL, iv after 60 mins by gamma counting; conditions: in vivo, 1 h; how it was run: as §1
[27] = Biodistribution in NMRI mouse spleen/pancreas at 3.7 MBq/mL, iv after 2 mins by gamma counting; conditions: in vivo; how it was run: as §1
[28] = Drug level in NMRI mouse cerebrum assessed as standard uptake value at 3.7 MBq/mL, iv after 60 mins by gamma counting; conditions: in vivo, 1 h; how it was run: as §2
Cerebellum [29] = test: Biodistribution in NMRI mouse cerebellum assessed per gram of tissue at 3.7 MBq/mL, iv after 60 mins by gamma counting; conditions: in vivo, 1 h; how it was run: as §1
[30] = Biodistribution in NMRI mouse spleen/pancreas assessed per gram of tissue at 3.7 MBq/mL, iv after 2 mins by gamma counting; conditions: in vivo; how it was run: as §1
Kidney [31] = test: Drug level in NMRI mouse kidney assessed as standard uptake value at 3.7 MBq/mL, iv after 2 mins by gamma counting; conditions: in vivo; how it was run: as §2
Liver [32] = test: Biodistribution in NMRI mouse liver assessed per gram of tissue at 3.7 MBq/mL, iv after 60 mins by gamma counting; conditions: in vivo, 1 h; how it was run: as §1
Blood [33] = test: Drug level in NMRI mouse blood assessed as standard uptake value at 3.7 MBq/mL, iv after 2 mins by gamma counting; conditions: in vivo; how it was run: as §2
Kidney [34] = test: Biodistribution in NMRI mouse kidney assessed per gram of tissue at 3.7 MBq/mL, iv after 60 mins by gamma counting; conditions: in vivo, 1 h; how it was run: as §1
Heart [35] = test: Biodistribution in NMRI mouse heart assessed per gram of tissue at 3.7 MBq/mL, iv after 60 mins by gamma counting; conditions: in vivo, 1 h; how it was run: as §1
Cerebellum [36] = test: Drug level in NMRI mouse cerebellum assessed as standard uptake value at 3.7 MBq/mL, iv after 60 mins by gamma counting; conditions: in vivo, 1 h; how it was run: as §2
Blood [37] = test: Biodistribution in NMRI mouse blood assessed per gram of tissue at 3.7 MBq/mL, iv after 2 mins by gamma counting; conditions: in vivo; how it was run: as §1
Liver [38] = test: Biodistribution in NMRI mouse liver at 3.7 MBq/mL, iv after 2 mins by gamma counting; conditions: in vivo; how it was run: as §1
Lung [39] = test: Biodistribution in NMRI mouse lung assessed per gram of tissue at 3.7 MBq/mL, iv after 60 mins by gamma counting; conditions: in vivo, 1 h; how it was run: as §1
Heart [40] = test: Biodistribution in NMRI mouse heart at 3.7 MBq/mL, iv after 2 mins by gamma counting; conditions: in vivo; how it was run: as §1
Cerebellum [41] = test: Biodistribution in NMRI mouse cerebellum at 3.7 MBq/mL, iv after 60 mins by gamma counting; conditions: in vivo, 1 h; how it was run: as §1
[42] = Drug level in NMRI mouse spleen/pancreas assessed as standard uptake value at 3.7 MBq/mL, iv after 2 mins by gamma counting; conditions: in vivo; how it was run: as §2
Liver [43] = test: Drug level in NMRI mouse liver assessed as standard uptake value at 3.7 MBq/mL, iv after 60 mins by gamma counting; conditions: in vivo, 1 h; how it was run: as §2

## [11CH3]Nc1ccc(-c2nc3ccc(O)cc3s2)cc1 [PITTSBURGH COMPOUND B]
[1]
  Drug uptake: 1.08%
Lung [2]
  Drug uptake: 0.3%
Kidney [3]
  SUV: 3.3
[4]
  Drug uptake: 0.7%
Heart [5]
  SUV: 1.5
Intestine [6]
  Drug uptake: 12%
Stomach [7]
  Drug uptake: 0.3%
[8]
  SUV: 1.33
Liver [9]
  SUV: 2.9
Kidney [10]
  Drug uptake: 19.9%
Cerebellum [11]
  SUV: 0.59
[12]
  Drug uptake: 0.18%
Blood [13]
  Drug uptake: 7.9%
Blood [14]
  SUV: 0.4
Lung [15]
  Drug uptake: 0.9%
[16]
  Drug uptake: 3.6%
Blood [17]
  Drug uptake: 2.7%
Lung [18]
  SUV: 0.4
Kidney [19]
  Drug uptake: 4.8%
[20]
  SUV: 0.2
Stomach [21]
  Drug uptake: 1.1%
Intestine [22]
  Drug uptake: 42.5%
Lung [23]
  SUV: 1.3
Heart [24]
  Drug uptake: 4.2%
[25]
  Drug uptake: 0.2%
[26]
  Drug uptake: 0.6%
[27]
  Drug uptake: 0.6%
[28]
  SUV: 0.22
Cerebellum [29]
  Drug uptake: 0.31%
[30]
  Drug uptake: 4.7%
Kidney [31]
  SUV: 7.4
Liver [32]
  Drug uptake: 5%
Blood [33]
  SUV: 1.13
Kidney [34]
  Drug uptake: 9.1%
Heart [35]
  Drug uptake: 2.1%
Cerebellum [36]
  SUV: 0.11
Blood [37]
  Drug uptake: 3.1%
Liver [38]
  Drug uptake: 15.6%
Lung [39]
  Drug uptake: 1.3%
Heart [40]
  Drug uptake: 0.6%
Cerebellum [41]
  Drug uptake: 0.03%

## Nc1ccc2nc(-c3ccc([18F])cc3)sc2c1
[1]
  Drug uptake: 4.56%
Lung [2]
  Drug uptake: 0.3%
Kidney [3]
  SUV: 0.6
[4]
  Drug uptake: 1.1%
Heart [5]
  SUV: 1.9
Intestine [6]
  Drug uptake: 11.1%
Stomach [7]
  Drug uptake: 0.6%
[8]
  SUV: 4.47
Liver [9]
  SUV: 6.4
Kidney [10]
  Drug uptake: 13.3%
Cerebellum [11]
  SUV: 4.96
[12]
  Drug uptake: 0.32%
Blood [13]
  Drug uptake: 5.3%
Blood [14]
  SUV: 0.2
Lung [15]
  Drug uptake: 2%
[16]
  Drug uptake: 13.97%
Blood [17]
  Drug uptake: 1.3%
Lung [18]
  SUV: 0.4
Kidney [19]
  Drug uptake: 1%
[20]
  SUV: 0.3
Stomach [21]
  Drug uptake: 1.6%
Intestine [22]
  Drug uptake: 68.6%
Lung [23]
  SUV: 2.8
Heart [24]
  Drug uptake: 5.9%
[25]
  Drug uptake: 0.2%
[26]
  Drug uptake: 0.97%
[27]
  Drug uptake: 1.4%
[28]
  SUV: 0.31
Cerebellum [29]
  Drug uptake: 1.34%
[30]
  Drug uptake: 6.8%
[42]
  SUV: 2.2
Liver [32]
  Drug uptake: 5.6%
Liver [43]
  SUV: 1.8
Blood [33]
  SUV: 0.8
Kidney [34]
  Drug uptake: 1.8%
Heart [35]
  Drug uptake: 0.7%
Cerebellum [36]
  SUV: 0.42
Blood [37]
  Drug uptake: 2.4%
Liver [38]
  Drug uptake: 39.8%
Lung [39]
  Drug uptake: 1.2%
Heart [40]
  Drug uptake: 0.7%
Cerebellum [41]
  Drug uptake: 0.17%

## CN(C)c1ccc2nc(-c3ccc([18F])cc3)sc2c1
[1]
  Drug uptake: 2.95%
Lung [2]
  Drug uptake: 0.6%
Kidney [3]
  SUV: 2.4
[4]
  Drug uptake: 1%
Heart [5]
  SUV: 2.7
Intestine [6]
  Drug uptake: 10%
Stomach [7]
  Drug uptake: 1.2%
[8]
  SUV: 3.2
Liver [9]
  SUV: 6.8
Kidney [10]
  Drug uptake: 11.7%
Cerebellum [11]
  SUV: 3.35
[12]
  Drug uptake: 0.65%
Blood [13]
  Drug uptake: 2.8%
Blood [14]
  SUV: 0.3
Lung [15]
  Drug uptake: 2.2%
[16]
  Drug uptake: 8.84%
Blood [17]
  Drug uptake: 2.4%
Lung [18]
  SUV: 0.7
Kidney [19]
  Drug uptake: 4.8%
[20]
  SUV: 0.4
Stomach [21]
  Drug uptake: 1.4%
Intestine [22]
  Drug uptake: 28%
Lung [23]
  SUV: 2.9
Heart [24]
  Drug uptake: 7.4%
[25]
  Drug uptake: 0.1%
[26]
  Drug uptake: 1.94%
[27]
  Drug uptake: 1.5%
[28]
  SUV: 0.72
Cerebellum [29]
  Drug uptake: 2.24%
[30]
  Drug uptake: 5.5%
[42]
  SUV: 2
Kidney [31]
  SUV: 4.3
Liver [32]
  Drug uptake: 8%
Liver [43]
  SUV: 3
Blood [33]
  SUV: 0.4
Kidney [34]
  Drug uptake: 6.5%
Heart [35]
  Drug uptake: 1.3%
Cerebellum [36]
  SUV: 0.83
Blood [37]
  Drug uptake: 1.1%
Liver [38]
  Drug uptake: 41.9%
Lung [39]
  Drug uptake: 1.9%
Heart [40]
  Drug uptake: 1.2%
Cerebellum [41]
  Drug uptake: 0.22%
